Casp6 inh: human caspase-6 inhibitors, primary screen, biochemical, VEID-R110 fluorescence, single point, set 2; AID 686996, 2013; inhibition, % at 12.5 µM; purified caspase-6, Z-VEID-R110 cleavage fluorescence; 350,000 compounds, 0.53% hits; P55212;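 active means mean inhibition across replicates at least about 35%, with every replicate also reaching that limit, limit read from the data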;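 further: 0% = median of neutral control wells and 100% = no fluorescence left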
MBD2 DNA inh: inhibitors of MBD2 binding to methylated DNA, primary screen, biochemical, TR-FRET, DNA-binding domain, human | Methyl-CpG-binding domain protein 2 (Homo sapiens), Q9UBB5 | MBD2 binding to methylated oligonucleotide | inhibition, % at 4.4 µM | 370,000 compounds, 0.31% hits | AID 686964, 2013; in the data active means inhibition above about 13%
Target sequence (Q9UBB5 whole entry, looked up, the tested form may be a part): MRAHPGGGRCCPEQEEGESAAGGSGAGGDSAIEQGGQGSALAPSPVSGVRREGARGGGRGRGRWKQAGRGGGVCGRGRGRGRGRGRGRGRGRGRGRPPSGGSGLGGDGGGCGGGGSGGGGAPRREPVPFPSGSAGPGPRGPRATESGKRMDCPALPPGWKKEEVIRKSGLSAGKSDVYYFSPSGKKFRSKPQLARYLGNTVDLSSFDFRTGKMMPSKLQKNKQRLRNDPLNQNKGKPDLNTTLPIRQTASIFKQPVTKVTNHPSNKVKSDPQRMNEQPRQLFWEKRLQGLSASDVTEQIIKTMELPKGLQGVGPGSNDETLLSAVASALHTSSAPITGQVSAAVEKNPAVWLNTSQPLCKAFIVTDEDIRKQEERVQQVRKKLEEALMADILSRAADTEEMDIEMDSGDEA
NSD2 inh: NSD2 histone methyltransferase inhibitors, primary screen, biochemical, AlphaScreen, single concentration, set 2 | Histone-lysine N-methyltransferase NSD2 (Homo sapiens), O96028 | NSD2 peptide methylation, 120 min | inhibition, % at 12.5 µM | 310,000 compounds, 0.54% hits; in the data active means inhibition above about 50%
LEDGF integ inh: blockers of LEDGF/p75-dependent integrase strand transfer – biochemical, TR-FRET, high throughput, primary screen. HIV-1 integrase (with human LEDGF/p75). inhibition, % at 3.7 µM. TR-FRET IN-LEDGF/p75 DNA integration, Eu/Cy5. 370,000 compounds, 0.64% hits. AID 743269, 2014;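 active means inhibition above the screen-wide mean plus 3 SD, cut at about 13% in these data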;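 further: signal is the Cy5 over europium emission ratio at 671 and 618 nm; 0% = plate median of compound wells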
UHRF1 binding: UHRF1 methylated DNA binding inhibitors, primary screen, counter-screen for MBD2 inhibitor project, biochemical, TR-FRET, human UHRF1, single concentration; 370,000 compounds, 0.75% hits; inhibition, % at 4.4 µM; UHRF1 binding to methylated oligo; E3 ubiquitin-protein ligase UHRF1 (Homo sapiens), Q96T88;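 further: UHRF1 SRA domain binding a hemimethylated CpG hairpin DNA probe; 0% = median of test compound wells and 100% = reference inhibitor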
TDP2 inh: human TDP2 enzyme inhibitors, primary screen, biochemical, epi absorbance, recombinant enzyme | 370,000 compounds, 0.34% hits | T5PNP hydrolysis, p-nitrophenol absorbance 415 nm | inhibition, % at 12.8 µM | AID 720702, 2013 | Tyrosyl-DNA phosphodiesterase 2 (Homo sapiens), O95551;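 active means inhibition above the mean of all tested compounds plus 3 SD, set per campaign, cut at about 25% in these data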;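 further: 0% = DMSO with enzyme and 100% = buffer with substrate but no TDP2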
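Test system: human TDP2 enzyme; Input: 120 nM TDP2 per well; Buffer or medium: Mg2+-containing Tris-HCl buffer, pH 7.5; Reagent: 5 mM T5PNP; Dosing: 12.8 µM single point, 1% DMSO; Incubation: reaction 2 h, 37 °C; Detection: p-Nitrophenol epi absorbance; Read-out: % inhibition relative to enzyme-containing and enzyme-free wells; Replicates: single well per compound.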
UHRF1 DNA bind: UHRF1 methylated DNA binding inhibitors, counter-screen for MBD2 inhibitor project, biochemical, TR-FRET, human UHRF1; shares compounds with MBD2 DNA inh; UHRF1 binding to methylated oligonucleotide; inhibition, % at 4.4 µM; 1,000 compounds, 25% hits; AID 720530, 2013;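 further: UHRF1 SRA domain binding a labeled hemimethylated CpG hairpin DNA; 0% = vehicle only and 100% = reference inhibitor with vehicle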
MBD2 DBD conf: inhibitors of MBD2 binding to methylated DNA, confirmation, biochemical, TR-FRET, DNA-binding domain, human; shares compounds with MBD2 DNA inh; TR-FRET MBD2-DBD binding to methylated oligonucleotide; inhibition, % at 4.4 µM; 1,000 compounds, 26% hits; in the data active means inhibition above about 14%
IN multimer up: HIV-1 IN multimer formation enhancers, counter-screen for LEDGF/p75 integration inhibitor project, biochemical, TR-FRET | 2,000 compounds, 17% hits | shares compounds with LEDGF integ inh | AID 1053131, 2014 | TR-FRET HIV-1 integrase multimerization | activation, % at 7.7 µM; in the data active means activation above about 8.9%
TR-FRET interf: TR-FRET optical interference artefacts, confirmation, artefact control for LEDGF/p75-dependent integration inhibitor project, biochemical, HIV-1 IN multimerization; shares compounds with LEDGF integ inh; TR-FRET optical interference counterscreen; inhibition, % at 7.7 µM; 2,000 tested, under 10 active; AID 1053135, 2014;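 active means inhibition above the mean over all tested compounds plus 3 SD, which no compound reached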;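 further: 0% = integrase with antibodies and DMSO and 100% = antibodies without integrase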
IN-LEDGF confirm: inhibitors of HIV-1 IN-LEDGF/p75 DNA integration, confirmation, biochemical, TR-FRET | shares compounds with LEDGF integ inh | TR-FRET LEDGF/p75-dependent HIV-1 integration | inhibition, % at 3.7 µM | 2,000 compounds, 36% hits; in the data active means inhibition above about 14%
* marks the source's active call; other numbers are inactive results; . = no result shown; + = active, no number. Shown are actives, neighbours in structure and some others; about 1.9% of the full set was active somewhere. Unless noted, no stated cut-off is given here; in the data, active means inhibition above about 21%; inactive means the rest.

SMILES | Casp6 inh | MBD2 DNA inh | NSD2 inh | LEDGF integ inh | UHRF1 binding | TDP2 inh | UHRF1 DNA bind | MBD2 DBD conf | IN multimer up | TR-FRET interf | IN-LEDGF confirm
O=C1S/C(=C\C=C\c2ccco2)C(=O)N1c1ccccc1 | . | 13.3* | 4.8 | 39.5* | 25.5* | -3.8 | 6.8 | 2.2 | 0.7 | -3.5 | 22.6*
COC(=O)C1=C(C)OC(N)=C(C#N)C1c1ccc(OC)c(OC)c1OC (configuration not stated) | . | -3.8 | -4.6 | 1.2 | -1.8 | 1.6 | . | . | . | . | .
O=C(NN1C(=O)/C(=C/C=C/c2ccco2)SC1=S)c1ccccc1O | 92.1* | 56.4* | . | 81.3* | 95.0* | 23.9 | 66.3* | 29.6* | 72.8* | -259.2 | 79.7*
Cc1noc(C)c1S(=O)(=O)Nc1ccc2c(c1)C(=O)N([C@@H](C)CO)C[C@H](C)[C@@H](CN(C)C(=O)c1ccncc1)OCCCC[C@H](C)O2 | -1.3 | . | . | . | . | . | . | . | . | . | .
COC(=O)COc1ccc(C2Nc3c(Cl)ccc(C(=O)O)c3C3C=CCC32)cc1 (configuration not stated) | 19.5 | 18.4* | 46.3 | 66.2* | 46.3* | -8.5 | 11.9 | 4.2 | -1.0 | 5.1 | 20.6*
C[C@H](CO)N1C[C@H](C)[C@H](CN(C)Cc2ccc(Oc3ccccc3)cc2)Oc2ccc(NC(=O)Nc3cccc4ccccc34)cc2C1=O | 2.6 | . | . | . | . | . | . | . | . | . | .
C[C@H](CO)N1C[C@H](C)[C@H](CN(C)C(=O)Nc2ccc3c(c2)OCO3)Oc2c(NC(=O)c3cnccn3)cccc2C1=O | 0.1 | . | . | . | . | . | . | . | . | . | .
COc1cc(NC(C)=O)c2ncccc2c1NC(C)=O | -4.1 | -1.4 | -2.0 | -1.6 | -1.7 | -8.6 | . | . | . | . | .
O=C(O)C(Cc1ccccc1)N1C(=O)/C(=C/C=C/c2ccco2)SC1=S (configuration not stated) | 91.2* | 93.9* | + | 85.5* | 98.3* | 22.2 | 97.7* | 71.4* | 26.5* | -94.9 | 82.4*
CCCNC(=O)C[C@H]1CC[C@H]2[C@@H](COC[C@@H](O)CN2C(=O)CC)O1 | 4.5 | . | . | . | . | . | . | . | . | . | .
